For one test, the system named is NCI-H23. The test can be described thus: Antiproliferative activity against human NCI-H23 cells harboring KRAS G12C mutant assessed as reduction in cell viability. In kind it is functional, cell-based.
The target in test [1] is T1, Synaptic vesicle membrane protein VAT-1 homolog (Homo sapiens) (UniProt Q99536).
T1 sequence (whole entry): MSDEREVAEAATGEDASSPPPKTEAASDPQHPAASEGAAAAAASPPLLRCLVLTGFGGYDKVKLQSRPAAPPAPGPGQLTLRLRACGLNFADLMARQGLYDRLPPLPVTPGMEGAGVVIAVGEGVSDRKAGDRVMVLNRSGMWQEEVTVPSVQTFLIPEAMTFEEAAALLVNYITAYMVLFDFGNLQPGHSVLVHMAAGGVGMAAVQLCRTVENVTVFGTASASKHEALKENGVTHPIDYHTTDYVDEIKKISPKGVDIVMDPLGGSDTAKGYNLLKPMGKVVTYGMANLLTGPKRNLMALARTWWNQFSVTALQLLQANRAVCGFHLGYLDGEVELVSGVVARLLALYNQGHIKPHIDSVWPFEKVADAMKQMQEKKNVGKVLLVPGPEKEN
Put plainly: Covalent binding affinity to VAT1 at Cys86 residue in human NCI-H358 cells assessed as log2 H/L ratio at 10 uM pretreated for 3 hrs followed by N-(((6S,7R)-7-(4-chloro-3-fluorophenyl)-1,4-oxazepan-6-yl)methyl)-2-hydroxyacetamide treatment for 3 hrs by competitive TMT click chemistry pull-down experiment based LC-MS/MS analysis. In kind it is cell-based. As to conditions: time 6.0 hrs. Put shortly:
(§1)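 H358 cells were pretreated with DMSO (n = 3) or 10 μM compound for 3 h, then 2 μM alkyne probe was added for another 3 h. Cells were lysed, clicked onto azide-agarose resin, digested, TMT-labelled and pooled. The pool was fractionated by high-pH HPLC and each fraction run twice by 60 min low-pH nano LC-MS/MS. Readout was log2 compound/DMSO normalized reporter intensity, with a least-squares means test and FDR adjustment.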

Test [2] deals with GTPase KRas (Homo sapiens), P01116 [G12C]. Put plainly: Covalent binding affinity to KRAS G12C mutant at Cys12 residue in human NCI-H358 cells assessed as log2 H/L ratio at 10 uM pretreated for 3 hrs followed by N-(((6S,7R)-7-(4-chloro-3-fluorophenyl)-1,4-oxazepan-6-yl)methyl)-2-hydroxyacetamide treatment for 3 hrs by competitive TMT click chemistry pull-down experiment based LC-MS/MS analysis. In kind it is cell-based. As to conditions: time 6.0 hrs. The method in brief: as §1

Test [3] deals with T2, Retinaldehyde dehydrogenase 3 (Homo sapiens) (UniProt P47895).
T2 sequence (whole entry): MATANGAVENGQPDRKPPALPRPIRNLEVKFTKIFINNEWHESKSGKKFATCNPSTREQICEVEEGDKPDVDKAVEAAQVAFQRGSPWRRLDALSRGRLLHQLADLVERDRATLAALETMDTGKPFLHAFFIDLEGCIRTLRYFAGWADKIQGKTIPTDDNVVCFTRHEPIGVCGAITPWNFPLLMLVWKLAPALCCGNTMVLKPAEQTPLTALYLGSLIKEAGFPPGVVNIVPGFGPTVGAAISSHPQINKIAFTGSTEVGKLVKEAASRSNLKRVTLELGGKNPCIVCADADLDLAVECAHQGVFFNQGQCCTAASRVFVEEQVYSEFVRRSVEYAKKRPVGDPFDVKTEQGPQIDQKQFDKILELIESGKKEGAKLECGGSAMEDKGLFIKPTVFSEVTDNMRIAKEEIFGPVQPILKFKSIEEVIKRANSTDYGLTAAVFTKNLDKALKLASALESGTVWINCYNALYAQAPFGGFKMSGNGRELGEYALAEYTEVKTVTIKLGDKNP
Put plainly: Covalent binding affinity to ALDH1A3 at Cys52 residue in human NCI-H358 cells assessed as log2 H/L ratio at 10 uM pretreated for 3 hrs followed by N-(((6S,7R)-7-(4-chloro-3-fluorophenyl)-1,4-oxazepan-6-yl)methyl)-2-hydroxyacetamide treatment for 3 hrs by competitive TMT click chemistry pull-down experiment based LC-MS/MS analysis. In kind it is cell-based. As to conditions: time 6.0 hrs. The method in brief:
as §1

The next test concerns MIA PaCa-2. Put plainly: Antiproliferative activity against human MIA PaCa-2 cells harboring KRAS G12C mutant assessed as reduction in cell viability. In kind it is functional, cell-based.
Test [4] addresses T3, Peroxiredoxin-like 2A (Homo sapiens) (UniProt Q9BRX8).
T3 sequence (whole entry): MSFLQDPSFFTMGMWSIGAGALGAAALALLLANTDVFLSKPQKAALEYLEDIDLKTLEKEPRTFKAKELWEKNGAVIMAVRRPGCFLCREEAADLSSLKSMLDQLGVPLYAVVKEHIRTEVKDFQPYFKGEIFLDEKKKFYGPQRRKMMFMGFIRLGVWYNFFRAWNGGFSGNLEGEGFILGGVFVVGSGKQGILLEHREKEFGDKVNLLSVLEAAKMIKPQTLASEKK
The test can be described thus: Covalent binding affinity to FAM213A in human NCI-H358 cells assessed as log2 H/L ratio at 10 uM pretreated for 3 hrs followed by N-(((6S,7R)-7-(4-chloro-3-fluorophenyl)-1,4-oxazepan-6-yl)methyl)-2-hydroxyacetamide treatment for 3 hrs by competitive TMT click chemistry pull-down experiment based LC-MS/MS analysis. In kind it is cell-based. As to conditions: time 6.0 hrs. The method in brief: as §1

For test [5], the species on record is Homo sapiens. The test can be described thus: Covalent inhibition of GDP bound His-tagged KRAS G12C/C51L/C80L/C118S mutant (1 to 169 residues) (unknown origin) expressed in Escherichia coli assessed as enzyme-compound adduct formation at Cys12 residue by measuring ratio of Kinact/Ki measured up to 20 mins by mass spectrometry analysis relative to ARS-853. As to conditions: time min <=20.

The species named for test [6] is Homo sapiens. The test can be described thus: Covalent inhibition of GDP bound His-tagged KRAS G12C/C51L/C80L/C118S mutant (1 to 169 residues) (unknown origin) expressed in Escherichia coli assessed as enzyme-compound adduct formation at Cys12 residue by measuring ratio of Kinact/Ki measured up to 20 mins by mass spectrometry analysis. As to conditions: time min <=20. Put shortly:
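KRAS G12C was held fixed at 2 μM and incubated with varying compound concentrations. Fraction of covalent Cys12 adduct over time was measured by intact-protein LC-MS, and kinact/KI was calculated from these kinetic data.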

A further test concerns the target GTPase KRas (Homo sapiens, UniProt P01116, G12C). The test can be described thus: Covalent binding affinity to KRAS G12C mutant at Cys12 residue in human NCI-H358 cells assessed as reduction of log2 H/L ratio for tryptic peptide […] incubated for 4 hrs followed by cell lysis and subsequently labelled with light thiol probe N-((S)-18-iodo-11-isopropyl-10,13,17-trioxo-3,6-dioxa-9,12,16-triazaoctadecyl)-6-((4R,5S)-5-methyl-2-oxoimidazolidin-4-yl)hexanamide and heavy thiol probe 4 for 1 hr under dark conditions followed by tryptic digestion for overnight and measured by ABPP target occupancy based UHPLC Q-SIM MS analysis. The method in brief:
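Target occupancy: H358 cells were treated 4 h with DMSO, 0.08, 0.4, 2 or 10 μM, each paired with DMSO controls, in duplicate. Lysates were labelled heavy (treated) or light (control) with thiol probe, combined, trypsinized and streptavidin-enriched. The LVVVGAC*GVGK peptide pair was measured by UHPLC Q-SIM, with AUC H/L as occupancy. Each point averaged four MS injections, and IC50 came from the concentration-response curve.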

What is called IC50 is the concentration that gives 50% inhibition.

`C=CC(=O)N1CCN(c2ncnc3c(F)c(-c4c(O)cccc4F)c(Cl)cc23)CC1`: the figures for the half-maximal inhibitory concentration (IC50) in the test with NCI-H23, in the test on MIA PaCa-2 and at GTPase KRas were 0.7 µM, 0.12 µM and 1.8 µM, respectively. For the same compound, the Ratio in test [1] is -0.6; in test [2] it was -1.8; in test [3], -1.1; in test [4] it was -1.7; in the test filed under Homo sapiens [6], 501 M⁻¹ s⁻¹. The fold change (FC) in the test filed under Homo sapiens [5] amounted to 6.

(Values after ChEMBL document CHEMBL4715824, “Chemical Proteomic Characterization of a Covalent KRASG12C Inhibitor” (ACS Med Chem Lett, 2018).)
